The target of one assay is T1, AM-33 (Argas monolakensis, UniProt Q09JW0).
T1 sequence (Q09JW0 19-179): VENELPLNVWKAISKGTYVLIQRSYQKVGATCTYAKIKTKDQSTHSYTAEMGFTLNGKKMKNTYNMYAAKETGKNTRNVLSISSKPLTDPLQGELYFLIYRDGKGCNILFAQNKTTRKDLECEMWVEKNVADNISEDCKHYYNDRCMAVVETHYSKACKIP
Description: isothermal titration calorimetry. Format: binding. In a few lines:
(§1)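 Recombinantly expressed tick salivary lipocalin, checked for quality, in isothermal titration calorimetry on a VP-ITC instrument. Protein at 2 µM titrated against 20 µM lipid-derived ligand (fatty acid, leukotrienes, thromboxane analogues, prostaglandin, PAF) unless otherwise indicated. Stoichiometry (N), KD, ΔH and TΔS fitted per titration; S.E.M. is deviation of the data from the fit.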

The target in the next assay is T2, TSGP4 (Ornithodoros kalahariensis, UniProt Q8I9T9).
T2 sequence (Q8I9T9 21-176): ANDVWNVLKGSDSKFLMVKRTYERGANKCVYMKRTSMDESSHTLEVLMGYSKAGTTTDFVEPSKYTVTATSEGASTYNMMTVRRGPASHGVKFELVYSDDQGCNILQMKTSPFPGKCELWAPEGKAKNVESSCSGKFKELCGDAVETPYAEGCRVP
Description: isothermal titration calorimetry. Format: binding. The procedure, abridged: as §1
For orientation: Isothermal titration calorimetry measures the heat released or taken up as one component is titrated into another.

Data on five compounds can be found in publication PMC2583325 (Insect biochemistry and molecular biology, 2008).

A word on the Kd: it is the free concentration of one partner at which half of the binding sites on the other are occupied at equilibrium, for simple one-to-one binding. A higher Kd goes with lower affinity.

Regarding `CCCCC/C=C\C\C=C/C=C/C=C/[C@@H](SC[C@H](NC(=O)CC[C@H](N)C(=O)O)C(=O)NCC(=O)O)[C@@H](O)CCCC(=O)O` [LTC4], the Kd on AM-33 was 2.2 ± 0.4 nM; at TSGP4, no more than 2 nM.

With `CCCCC/C=C\C/C=C\C/C=C\C/C=C\CCCC(=O)O` [Arachidonic acid], the Kd at AM-33 was determined as 613 ± 198 nM; at TSGP4, 155 ± 43 nM.

`CCCCC/C=C\C\C=C/C=C/C=C/[C@@H](SC[C@H](N)C(=O)O)[C@@H](O)CCCC(=O)O` [LTE4]: the Kd was 68 ± 6.6 nM on AM-33 and 10.8 ± 2 nM on TSGP4.

`CCCCC/C=C\C[C@@H](O)/C=C/C=C/C=C\[C@@H](O)CCCC(=O)O` [LTB4]: the results for the Kd at AM-33 and at TSGP4 were 587 ± 286 nM and 1000 ± 476 nM, respectively.

Regarding `CCCCC/C=C\C\C=C/C=C/C=C/[C@@H](SC[C@H](N)C(=O)NCC(=O)O)[C@@H](O)CCCC(=O)O` [LTD4], the Kd at AM-33 and at TSGP4 was no more than 2 nM in each case.
